Source: the RNAGym collection of RNA variant scans (doi:10.1126/science.aae0568)
This sample holds only a part of the variants without activity.

B1: tRNA (parent)
chain: GUUCCGUUGGCGUAAUGGUAACGCGUCUCCCUCCUAAGGAGAAGACUGCGGGUUCGAGUCCCGUACGGAACG

Variants of: B1
Test: yeast fitness relative to wild type (ratio to wild type); higher = fitter; tRNA-Arg(CCU), competitive growth, 37 C, YPD
In short: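 Gene amplicons from the start population and from each of six end populations were read by 100-nucleotide paired-end sequencing. Those end populations came from pooled Saccharomyces cerevisiae strains carrying tRNA-Arg(CCU) gene variants at the native locus, competed in YPD at 37°C for 24 hours. Fitness relative to wild type was worked out from changes in genotype frequencies. Genotypes needed ≥ 100 starting reads, and estimates < 0.5 were set to 0.5.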
With G6A C11U C30U G67A the yeast fitness was ≤ 0.5.
G12A U26C showed a yeast fitness of 0.878.
With G17A G41C C55A the yeast fitness was ≤ 0.5.
With C31G C62U the yeast fitness was 1.07.
A14G A21C A37G showed a yeast fitness of 0.562.
In the case of C11U U19G G51C C66A, the yeast fitness is reported as 0.578.
Work on A45G C61A yielded a yeast fitness of 0.635.
With U3C C5G C30G A36C the yeast fitness was ≤ 0.5.
With A14C A20U G25C A43C the yeast fitness was ≤ 0.5.
For C4A G38A C55G, the yeast fitness was ≤ 0.5.
For U16A C30G G44C C61A, the yeast fitness was ≤ 0.5.
With C31U A37G C62G the yeast fitness was 0.517.
With C4U G10C G48C G56C the yeast fitness was ≤ 0.5.
Work on C4A C62U yielded a yeast fitness of 0.852.
With G12A G50C C66U the yeast fitness was ≤ 0.5.
C4G C60A gave a yeast fitness of 0.642.
In the case of U3C C27U C30U U53A A69C, the yeast fitness is reported as ≤ 0.5.
Work on A36U G50U A57U yielded a yeast fitness of 0.616.
U2A C24A A45G gave a yeast fitness of 0.568.
With A21C A42U U54A the yeast fitness was ≤ 0.5.
For U3A G9A A14C C55U A70G, the yeast fitness was ≤ 0.5.
In the case of C22G A43U, the yeast fitness is reported as 0.952.
In the case of C4G U8C U28G C49A C62G, the yeast fitness is reported as ≤ 0.5.
U59C C66U showed a yeast fitness of 0.911.
In the case of A42C A45C G48A G58A C61U A70G, the yeast fitness is reported as ≤ 0.5.
With U19A C24A U32C A36U C66G the yeast fitness was ≤ 0.5.
With C4A C30G A40C C55A G58C A65U A70U the yeast fitness was ≤ 0.5.
With A40U A43C A69U the yeast fitness was 0.851.
In the case of C11A A21U A43U, the yeast fitness is reported as ≤ 0.5.
Work on U35A G67A yielded a yeast fitness of 0.714.
For C24A U32C C33U U54C, the yeast fitness was 0.602.
Variant G9A U19A A65C has a yeast fitness of 0.746.
In the case of U8C A21G C33U A36G A43U A65U A70G, the yeast fitness is reported as ≤ 0.5.
With G12A C27G G48A the yeast fitness was ≤ 0.5.
In the case of G63C G67U, the yeast fitness is reported as 0.677.
In the case of A15U U26A C60U G67A, the yeast fitness is reported as ≤ 0.5.
Variant C22U C66U A69U has a yeast fitness of 0.6.
C49G G63C gave a yeast fitness of 0.967.
For A20U C34U G51C C60U, the yeast fitness was ≤ 0.5.
Variant C4A C33A C62A has a yeast fitness of 0.668.
Variant C34G has a yeast fitness of 0.65.
With U26C C27A C34U G41A the yeast fitness was ≤ 0.5.
With C24U G39C C61U the yeast fitness was 0.549.
With C4U G18C A57U C62U U64A G68C the yeast fitness was ≤ 0.5.
Work on C31G A36C yielded a yeast fitness of 0.555.
For U26A U28A C31U G67A, the yeast fitness was ≤ 0.5.
With U2A G9A C31U C46G C49U C66G the yeast fitness was ≤ 0.5.
Variant C11A U35A A37C A43G has a yeast fitness of 0.511.
Variant C11U U32C A40U has a yeast fitness of 0.785.
Variant A14U G44A has a yeast fitness of 0.582.
For U13C C49G G50C A65U, the yeast fitness was ≤ 0.5.
With C5A G44C the yeast fitness was 0.8.
With A15C C46G A65G C66U the yeast fitness was ≤ 0.5.
With C5U A21U C30G C66U the yeast fitness was ≤ 0.5.
Work on C33U A42C A65G yielded a yeast fitness of 0.58.
In the case of C34G A40U A43C C49G G50A C60U, the yeast fitness is reported as ≤ 0.5.
With U2C G18A C29A the yeast fitness was ≤ 0.5.
In the case of U19A A69U, the yeast fitness is reported as 1.04.
With C29U C34G G38C U54A A57C the yeast fitness was ≤ 0.5.
U26G A42C C61U showed a yeast fitness of 0.684.
For G39A C49G A69U, the yeast fitness was ≤ 0.5.
For C5U C34A A36G G63A, the yeast fitness was ≤ 0.5.
Work on U2C G50A G68C yielded a yeast fitness of 0.556.
In the case of G10C C30U, the yeast fitness is reported as 0.733.
With U3C C4G U8G C34U A37G the yeast fitness was ≤ 0.5.
With C5U A40U A42G the yeast fitness was ≤ 0.5.
With U16A U54C C55G the yeast fitness was ≤ 0.5.
For U2A A14C C30U C34G, the yeast fitness was ≤ 0.5.
In the case of G18A U26G G50C G63C, the yeast fitness is reported as 0.589.
G44C A57C showed a yeast fitness of 0.568.
With U3G C29A U35G G51A the yeast fitness was ≤ 0.5.
Variant G9C U19C G48A has a yeast fitness of 0.901.
For C33G C66G, the yeast fitness was 0.604.
In the case of U3A C5U A42C A43U G56C C66U, the yeast fitness is reported as ≤ 0.5.
With U8G U19A U54A A57U C66U the yeast fitness was 0.576.
In the case of C4G U26G G39C G48A, the yeast fitness is reported as 0.611.
With A14U A15C G25C the yeast fitness was ≤ 0.5.
U2A C5G A42G gave a yeast fitness of 0.541.
Work on C22U C30G yielded a yeast fitness of 0.515.
A15U C30U A40G C55U showed a yeast fitness of 0.653.
For A14G C31U C55A, the yeast fitness was 0.552.
C31A C61U showed a yeast fitness of 0.845.
For U2A U32C C33A G51C G68A, the yeast fitness was ≤ 0.5.
In the case of A15C G52A A70U, the yeast fitness is reported as ≤ 0.5.
Variant G10A C30A has a yeast fitness of 0.64.
With C5U C22U G44C the yeast fitness was 0.73.
In the case of G48A U59C, the yeast fitness is reported as 0.934.
With U8A C11U G25A C33A A40U A69U the yeast fitness was ≤ 0.5.
With U3G A14C the yeast fitness was 0.773.
With C29G G48A the yeast fitness was 0.586.
Variant C4U A40U C66U has a yeast fitness of 0.762.
With U7C G9A A14C C33G G50C C60G U64A the yeast fitness was 0.618.
Variant G6A G9C A21G has a yeast fitness of 0.537.
With U7A C11U A15G A65C the yeast fitness was ≤ 0.5.
In the case of U3C C46A G58C, the yeast fitness is reported as 1.04.
In the case of G18A G50C C55G, the yeast fitness is reported as ≤ 0.5.
In the case of U26A C49U A65G, the yeast fitness is reported as ≤ 0.5.
A15G G51A gave a yeast fitness of 0.668.
With G25A G48A A70C the yeast fitness was 1.13.
Work on G17A A43C yielded a yeast fitness of 0.698.
G12A G50C U64C showed a yeast fitness of 0.692.
C5U A14U A15C gave a yeast fitness of 0.727.
With C24U A42U G52A the yeast fitness was 0.563.
For G52A C61U, the yeast fitness was 0.886.
Work on C11U A45U A69U yielded a yeast fitness of 0.915.
C4A U28A gave a yeast fitness of 0.761.
With G6A G12A A15C C24A the yeast fitness was ≤ 0.5.
For U8A A65U, the yeast fitness was 0.708.
With G6A U8C C62U G67A the yeast fitness was ≤ 0.5.
For C4G A57U, the yeast fitness was 0.757.
With G41C C55G the yeast fitness was 0.621.
In the case of A14C C22G U26G, the yeast fitness is reported as ≤ 0.5.
With U32G U35G A36C the yeast fitness was ≤ 0.5.
In the case of C5U A20G G44C, the yeast fitness is reported as 0.764.
In the case of A20G U35C, the yeast fitness is reported as 0.836.
U8G G38C G67U gave a yeast fitness of 0.529.
Work on G25A C66U yielded a yeast fitness of 0.902.
With U19A C33U A36U C60U the yeast fitness was ≤ 0.5.
For G6A C29U C31A C34U G56A, the yeast fitness was ≤ 0.5.
With G12C A65U A70U the yeast fitness was 0.606.
For A21U C29A A36G G58A C66U, the yeast fitness was ≤ 0.5.
With G10A A14C U32A the yeast fitness was ≤ 0.5.
Work on U26C C55A yielded a yeast fitness of 0.65.
With A20U C34A G58A the yeast fitness was ≤ 0.5.
C24U C29U C30A gave a yeast fitness of 0.706.
For C33G G67A A69C, the yeast fitness was ≤ 0.5.
In the case of G6A C55A, the yeast fitness is reported as 0.587.
For U3A G51A U53C, the yeast fitness was 0.648.
With G6A A43G U59C the yeast fitness was 0.595.
In the case of U32C G51C C61U, the yeast fitness is reported as ≤ 0.5.
In the case of C5G G10A A20U C24U C34U A43U A69C, the yeast fitness is reported as 0.667.
With G12A G23A C49U C60U G67A the yeast fitness was ≤ 0.5.
For C22A U26A C29G C34G A65G A69C, the yeast fitness was ≤ 0.5.
For U2G C11U A45C U53G A65G, the yeast fitness was ≤ 0.5.
With C4G G6C U8G G17A G23A A45G A70C the yeast fitness was ≤ 0.5.
In the case of G17C C29U A70U, the yeast fitness is reported as ≤ 0.5.
For U2G A15G G17A C29G A40U C61U C66U, the yeast fitness was ≤ 0.5.
In the case of G6A G9C A21C C30U, the yeast fitness is reported as ≤ 0.5.
U8A A40U gave a yeast fitness of 0.707.
For G9A G25A U35G, the yeast fitness was ≤ 0.5.
In the case of A20U C22U C33U, the yeast fitness is reported as ≤ 0.5.
For C5U G9A G10C G12A G25A C33G G39A, the yeast fitness was ≤ 0.5.
For C27A A42G, the yeast fitness was 0.791.
In the case of C11G C24U A42G A65G, the yeast fitness is reported as ≤ 0.5.
For G25C C29G G52A A69U, the yeast fitness was ≤ 0.5.
For C4U G12A C27G C34A C49A C66U, the yeast fitness was ≤ 0.5.
With C11G U16C C22U C55U G68U the yeast fitness was ≤ 0.5.
With U19C C27U C46A C62G A69U the yeast fitness was ≤ 0.5.
With U28C C33U G41A A69U the yeast fitness was ≤ 0.5.
C5U C46U C55G U64A showed a yeast fitness of 0.638.
For A43C C49U C55G, the yeast fitness was 0.519.
With U2G A40C G41C A42U the yeast fitness was ≤ 0.5.
For C34G C62A, the yeast fitness was 0.64.
For C30U C46G, the yeast fitness was 0.874.
U19A C24G C33G C34G G51A showed a yeast fitness of 0.531.
For G25C U26G A40U C46G A70U, the yeast fitness was ≤ 0.5.
With C34A A42U A65C the yeast fitness was ≤ 0.5.
With C24U A42G A70C the yeast fitness was 0.642.
For C33G G39C A69C, the yeast fitness was ≤ 0.5.
Work on U7A C33G yielded a yeast fitness of 0.59.
With A15G C46G C55U the yeast fitness was ≤ 0.5.
With U2G U32G the yeast fitness was 0.68.
For U7C U8A G23A, the yeast fitness was ≤ 0.5.
With C5G C24U the yeast fitness was 0.893.
With C5U C49U C66U the yeast fitness was 0.887.
In the case of G18A A20U C29G A37U C55A C66U, the yeast fitness is reported as ≤ 0.5.
Variant U2A C34G A40C C46G has a yeast fitness of 0.516.
